# Active and inactive are the calls of the source. The calls are words filed in the database; no cut-off is given here.
# Tests used:
# [1] = tested on: Vero; experiment: (§1) Cytotoxicity against African green monkey Vero cells after 6 to 7 days by MTS assay; assay type: cell-based; conditions: chlorocebus sabaeus, vero
# Summary of the method: (§2)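 Vero cells (subcultured 1:4, grown 7 days) seeded at 25 000 cells per well with serial compound dilutions in MEM Rega3 with 2% FCS, L-glutamine and bicarbonate. Incubated 6−7 days at 37 °C, 5% CO2. Medium then replaced with 5% MTS in phenol red-free medium for 1.5 h, A498 read. CC50 taken from dose−response curves as % of controls; multiple independent experiments.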
# [2] = Inhibition of Dengue virus NS5 polymerase assessed as inhibition of radiolabeled guanosine incorporation into homopolymeric cytosine RNA template by liquid scintillation counting
# Summary of the method: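 DENV-2 NS5 polymerase, produced and purified by a prior method, assayed by radiolabeled guanosine incorporation on a homopolymeric cytosine RNA template. IC50 fitted by % enzyme activity = 100/[…], with I the inhibitor concentration; 3′-deoxy-GTP served as reference.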
# [3] = as §1; assay type: cell-based; conditions: chlorocebus sabaeus, Vero cells; summary of the method: as §2
# [4] = tested on: Chikungunya virus; experiment: Antiviral activity against Chikungunya virus infected in Vero cells assessed as inhibition of virus-induced cytopathic effect after 6 to 7 days by MTS assay; assay type: functional, cell-based
SMILES,Activity [1],IC50 [2],CC50 [3],Activity [4]
O=C(OC[C@H]1O[C@@H](Oc2ccc(O)cc2COC(=O)c2cccc(O)c2O)[C@H](OC(=O)c2ccccc2)[C@@H](O)[C@@H]1O)c1ccccc1 [SCOLOCHINENOSIDE D],Non-toxic,9.5 µM,,
O=C(OC[C@H]1O[C@@H](Oc2ccc(O)cc2CO)[C@H](O)[C@@H](O)[C@@H]1O)c1ccccc1 [POLIOTHYRSOSIDE],,> 50 µM,,
C=C(C)[C@@H]1CC[C@]2(C(=O)O)CC[C@]3(C)[C@H](CC[C@@H]4[C@@]5(C)CC[C@H](OC(=O)/C=C/c6ccc(O)c(O)c6)C(C)(C)[C@@H]5CC[C@]43C)[C@@H]12,,0.85 µM,6.9 µM,
O=C(OC[C@H]1O[C@@H](Oc2ccc(O)cc2COC(=O)[C@@]2(O)[C@H](O)C=CC(=O)[C@@H]2O)[C@H](O)[C@@H](OC(=O)c2ccccc2)[C@@H]1O)c1ccccc1 [FLACOURTOSIDE E],Non-toxic,13.4 µM,,inactive
O=C(OC[C@H]1O[C@@H](Oc2ccc(O)cc2COC(=O)[C@@]2(O)[C@H](O)C=CC(=O)[C@@H]2O)[C@H](OC(=O)c2ccccc2)[C@@H](O)[C@@H]1O)c1ccccc1 [XYLOSMIN],,24.3 µM,,
O=C(OC[C@H]1O[C@@H](Oc2ccc(O)cc2COC(=O)c2ccccc2O)[C@H](O)[C@@H](O)[C@@H]1O)c1ccccc1 [ITOSIDE H],,37.8 µM,,
O=Cc1cc(O)ccc1O[C@@H]1O[C@H](COC(=O)c2ccccc2)[C@@H](O)[C@H](O)[C@H]1O [FLACOURTOSIDE B],,71.1 µM,,inactive
O=Cc1cc(O)ccc1O[C@@H]1O[C@H](COC(=O)c2ccccc2)[C@@H](O)[C@H](O[C@@H]2O[C@H](COC(=O)c3ccccc3)[C@@H](O)[C@H](O)[C@H]2O)[C@H]1O [FLACOURTOSIDE C],,23.8 µM,,inactive
O=C(OC[C@H]1O[C@@H](Oc2ccc(O)cc2COC(=O)C2(O)CC(=O)[C@@H](O)[C@@H](O)[C@H]2O)[C@H](OC(=O)c2ccccc2)[C@@H](O)[C@@H]1O)c1ccccc1 (some centres undefined) [FLACOURTOSIDE D],,35.5 µM,,inactive
O=C(OC[C@H]1O[C@@H](Oc2ccc(O)cc2COC(=O)[C@@]2(O)[C@H](O)C=CC(=O)[C@@H]2OC(=O)c2ccccc2)[C@H](OC(=O)c2ccccc2)[C@@H](O)[C@@H]1O)c1ccccc1 [FLACOURTOSIDE F],,39.8 µM,,inactive
Nc1nc2c(ncn2[C@@H]2O[C@H](COP(=O)(O)OP(=O)(O)OP(=O)(O)O)C[C@H]2O)c(=O)[nH]1,,0.02 µM,,
